Calls of active or inactive are those of the source. No cut-off for these calls is given here. Residues, ends and D or L forms follow the SMILES beside them.
Assays:
[1] = biological target: T1, P2X purinoceptor 7 (Homo sapiens) (UniProt Q99572); experiment: Antagonist activity at human recombinant P2X7 receptor expressed in HEK293 cells assessed as BzATP-induced ethidium accumulation at 10 uM; format: functional, cell-based
T1 sequence (whole entry): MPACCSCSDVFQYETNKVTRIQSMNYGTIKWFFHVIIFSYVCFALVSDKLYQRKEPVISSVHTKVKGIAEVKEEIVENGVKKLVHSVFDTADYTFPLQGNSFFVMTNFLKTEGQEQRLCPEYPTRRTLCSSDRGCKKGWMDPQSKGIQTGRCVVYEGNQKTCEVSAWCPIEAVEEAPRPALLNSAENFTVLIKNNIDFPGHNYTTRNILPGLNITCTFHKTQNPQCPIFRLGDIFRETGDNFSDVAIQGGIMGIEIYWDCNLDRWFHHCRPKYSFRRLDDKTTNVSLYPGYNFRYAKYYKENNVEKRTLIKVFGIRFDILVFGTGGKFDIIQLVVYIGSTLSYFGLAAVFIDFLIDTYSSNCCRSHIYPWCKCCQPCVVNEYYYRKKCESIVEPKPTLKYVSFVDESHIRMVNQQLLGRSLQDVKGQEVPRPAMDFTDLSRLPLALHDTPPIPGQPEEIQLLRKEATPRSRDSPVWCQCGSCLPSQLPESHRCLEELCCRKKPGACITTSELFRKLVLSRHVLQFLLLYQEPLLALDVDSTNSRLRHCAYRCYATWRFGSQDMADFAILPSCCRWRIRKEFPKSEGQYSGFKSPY
Procedure, shortened: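 HEK293 cells expressing human P2X7, grown in DMEM with 10% FBS. Cells resuspended in HEPES/KCl/glucose/EDTA buffer (pH 7.4) with 100 µM ethidium bromide, 2 × 10^5 cells/well. 6 µM BzATP given together with 10 µM compound, no preincubation. After 120 min at 37 °C, ethidium fluorescence read (ex 530/em 590 nm). Mean ± SEM, n = 3.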

[2] = biological target: T2, P2X purinoceptor 1 (Mus musculus) (UniProt P51576); experiment: Antagonist activity at mouse recombinant P2X1 receptor expressed in Xenopus oocytes assessed as inhibition of ATP-induced ion current at 10 uM by two electrode voltage clamping technique; format: functional, cell-based; settings: Oocyte
T2 sequence (whole entry): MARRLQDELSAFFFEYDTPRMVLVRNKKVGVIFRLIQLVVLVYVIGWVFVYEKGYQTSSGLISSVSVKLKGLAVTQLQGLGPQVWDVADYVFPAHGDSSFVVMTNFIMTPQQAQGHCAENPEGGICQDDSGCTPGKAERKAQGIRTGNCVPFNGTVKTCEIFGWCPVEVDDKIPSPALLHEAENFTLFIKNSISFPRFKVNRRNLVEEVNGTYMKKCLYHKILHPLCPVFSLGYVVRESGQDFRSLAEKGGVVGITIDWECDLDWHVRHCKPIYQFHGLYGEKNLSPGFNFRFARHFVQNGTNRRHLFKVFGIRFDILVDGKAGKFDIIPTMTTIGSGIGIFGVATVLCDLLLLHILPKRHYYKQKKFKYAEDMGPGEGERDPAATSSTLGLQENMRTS
Procedure, shortened: (§1)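 Defolliculated Xenopus oocytes injected with receptor cRNA (40 nL, 1 µg/mL). Incubated 24 h at 18 °C in Barth's solution, then kept at 4 °C for up to 12 days. Two-electrode voltage clamp at Vh -90 mV in Ringer's solution (Ba2+, pH 7.5, 18 °C). Peptide applied 20 min before 2 µM ATP; current inhibition measured against ATP-alone control; n = 4.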

[3] = biological target: T3, P2X purinoceptor 3 (Homo sapiens) (UniProt P56373); experiment: Antagonist activity at human recombinant P2X3 receptor expressed in Xenopus oocytes assessed as inhibition of ATP-induced ion current at 10 uM by two electrode voltage clamping technique; format: functional, cell-based; settings: Oocyte; procedure, shortened: as §1
T3 sequence (whole entry): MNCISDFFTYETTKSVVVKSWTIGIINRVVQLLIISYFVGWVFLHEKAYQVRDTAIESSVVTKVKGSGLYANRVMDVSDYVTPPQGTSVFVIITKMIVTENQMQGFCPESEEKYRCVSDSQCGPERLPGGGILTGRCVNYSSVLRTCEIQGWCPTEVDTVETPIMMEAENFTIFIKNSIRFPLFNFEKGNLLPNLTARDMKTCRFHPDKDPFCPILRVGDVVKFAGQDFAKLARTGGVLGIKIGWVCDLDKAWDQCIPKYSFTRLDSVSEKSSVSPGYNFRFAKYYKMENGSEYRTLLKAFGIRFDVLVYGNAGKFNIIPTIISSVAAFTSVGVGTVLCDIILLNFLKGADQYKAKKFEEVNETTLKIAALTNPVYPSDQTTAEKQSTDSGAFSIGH

[4] = biological target: T3, P2X purinoceptor 3 (Homo sapiens); experiment: Antagonist activity at human recombinant P2X3 receptor expressed in Xenopus oocytes assessed as inhibition of ATP-induced ion current at 100 nM by two electrode voltage clamping technique; settings: Oocyte
[5] = biological target: T4, P2X purinoceptor 3 (Homo sapiens, UniProt P56373); experiment: Antagonist activity at human P2X3 receptor expressed in Xenopus oocytes assessed as inhibition of ATP-induced ion current by two electrode voltage clamping technique; format: functional, cell-based, Oocyte; procedure, shortened: as §1
T4 sequence (P56373 whole entry): T3 sequence (whole entry)

[6] = biological target: T2, P2X purinoceptor 1 (Mus musculus); experiment: Antagonist activity at mouse recombinant P2X1 receptor expressed in Xenopus oocytes assessed as inhibition of ATP-induced ion current at 100 nM by two electrode voltage clamping technique; settings: Oocyte
[7] = biological target: T4, P2X purinoceptor 3; experiment: Antagonist activity at human recombinant P2X3 receptor expressed in Xenopus oocytes assessed as inhibition of ATP-induced ion current in presence of 20 nM LVVYPWA peptide by two electrode voltage clamping technique; format: functional, cell-based, Oocyte

| Compound | Activity [1] | inhibition [2] | inhibition [4] | further results |
| --- | --- | --- | --- | --- |
| CC(C)C[C@@H](NC(=O)[C@H](NC(=O)[C@H](NC(=O)[C@@H](Cc1ccc(O)cc1)NC(=O)[C@H]1CCCN1C(=O)[C@@H](Cc1c[nH]c2ccccc12)NC(=O)[C@H](N)[C@@H](C)O)C(C)C)C(C)C)C(=O)O | inactive | 15.5% |  |  |
| C[C@@H](O)[C@H](NC(=O)[C@H](Cc1c[nH]c2ccccc12)NC(=O)[C@@H]1CCCN1)C(=O)O (H-Pro-Trp-Thr-OH) |  |  |  | inhibition [3]: 32.7% |
| N[C@@H](Cc1ccc(O)cc1)C(=O)N1CCC[C@H]1C(=O)N[C@@H](Cc1c[nH]c2ccccc12)C(=O)O (H-Tyr-Pro-Trp-OH) |  |  |  | inhibition [3]: 15.6% |
| CC(C)[C@H](N)C(=O)N[C@@H](Cc1ccc(O)cc1)C(=O)N1CCC[C@H]1C(=O)N[C@@H](Cc1c[nH]c2ccccc12)C(=O)O (H-VYPW-OH) |  |  |  | Activity [3]: inactive |
| CC(C)[C@H](N)C(=O)N[C@@H](Cc1ccc(O)cc1)C(=O)N1CCC[C@H]1C(=O)O (H-Val-Tyr-Pro-OH) |  |  |  | inhibition [3]: 16.2% |
| C[C@@H](O)[C@H](NC(=O)[C@H](Cc1c[nH]c2ccccc12)NC(=O)[C@@H]1CCCN1C(=O)[C@@H](N)Cc1ccc(O)cc1)C(=O)O (H-YPWT-OH) |  |  |  | inhibition [3]: 13.3% |
| CC(C)[C@@H]1NC(=O)[C@H](C)NC(=O)[C@H]([C@@H](C)O)NC(=O)[C@H](Cc2c[nH]c3ccccc23)NC(=O)[C@@H]2CCCN2C(=O)[C@H](Cc2ccc(O)cc2)NC(=O)[C@H](C(C)C)NC1=O (HELM PEPTIDE1{A.V.V.Y.P.W.T}$PEPTIDE1,PEPTIDE1,1:R1-7:R2$$$V2.0) | inactive | 6.4% | 11.4% |  |
| CC(C)C[C@@H]1NC(=O)[C@H]([C@@H](C)O)NC(=O)[C@H](Cc2c[nH]c3ccccc23)NC(=O)[C@@H]2CCCN2C(=O)[C@H](Cc2ccc(O)cc2)NC(=O)[C@H](C(C)C)NC(=O)[C@H](C(C)C)NC1=O (HELM PEPTIDE1{L.V.V.Y.P.W.T}$PEPTIDE1,PEPTIDE1,1:R1-7:R2$$$V2.0) |  | 11.5% | 36.3% | inhibition [1]: 8.8%; IC50 [5]: 82.4 nM |
| Cc1nc(/N=N/c2cc(S(=O)(=O)O)ccc2S(=O)(=O)O)c(COP(=O)(O)O)c(C=O)c1O [ISOPPADS] |  |  | 48.3% | inhibition [6]: 64.2%; IC50 [5]: 108 nM |
| H-AVVYPWT-OH | inactive |  | 82.5% | Activity [2]: inactive; IC50 [5]: 14.3 nM |
| H-LAVYPWT-OH |  | 8.1% | 48.4% | inhibition [1]: 7.6%; IC50 [5]: 32.4 nM |
| H-LVAYPWT-OH | inactive |  | 53.4% | Activity [2]: inactive |
| H-LVVAPWT-OH | inactive |  | 52.3% | Activity [2]: inactive |
| H-LVVYAWT-OH | inactive |  | 12.9% | Activity [2]: inactive |
| H-LVVYPAT-OH |  | 4.2% | 17% | inhibition [1]: 16.7% |
| H-LVVYPWT-OH [SPINORPHIN] |  | 7.4% | 67.2% | inhibition [1]: 8.3%; IC50 [7]: 0.0481 nM; IC50 [5]: 0.0083 nM |
| H-VVYPWT-OH |  |  |  | inhibition [3]: 29.3% |
| H-VYPWT-OH |  |  |  | Activity [3]: inactive |

— ChEMBL document CHEMBL1148747, “Structure-activity relationship studies of spinorphin as a potent and selective human P2X(3) receptor antagonist” (J Med Chem, 2007)
